# YB-1 expr inh: YB-1 expression inhibition; delta delta Cp (YB-1 minus CDIP) (test concentration not listed); actives 0.37% (n = 30,000); U2OS, qRT-PCR YB-1 vs CDIP delta delta Cp, 16 h; active compounds read high; zero = DMSO, each unit about twofold; AID 434959;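 active = delta delta Cp rounded down to an integer at or above 3, about 3 SD of DMSO wells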;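 note: higher means less YB-1 transcript or more CDIP transcript relative to DMSO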
# INS-1E rescue: rescue of cytokine-induced death in INS-1E beta cells. AID 488910. protection from cytokine-induced ATP loss, % at 10 µM. actives 0.1% (n = 20,000). INS-1E cytokine-induced death, ATP luminescence, 48 h; normalised: neutral wells 0, positive control 100;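 active = mean replicate protection from cytokine-induced ATP loss at least 50% and at least 75% of replicates each reaching 50%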
#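 assay system = INS-1E rat insulinoma cells | amount = 8000 cells per well | medium = phenol-red-free RPMI with 5% fetal bovine serum | doses = one compound concentration, pin transfer | timing = 48 h cytokine plus compound treatment, 10 min reagent incubation | also added = IL-1β, TNF-α and IFN-γ cytokine mix | signal = CellTiter-Glo luminescence measuring cellular ATP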
# T cruzi intra: blocks T. cruzi growth inside host cells; intracellular Trypanosoma cruzi in host cells, plate reader; activity score (inhibition), % at 5.01 µM; actives 4.9% (n = 22,000); in the data active = activity score above about 55%;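 note: parasites and compound incubated about four days before reading; 0% = median of neutral control wells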
# * marks the source's active call; other numbers are inactive results; ? = inconclusive; · = no result shown. Only a selection was taken, and hits are over-represented in it overall.
SMILES,YB-1 expr inh,INS-1E rescue,T cruzi intra
CCOC(=O)c1cc(C#N)c(Sc2ccc(C)cc2)nc1C(F)(F)F,-0.54,·,·
C[C@@H]1CN([C@@H](C)CO)C(=O)c2cccc(NC(=O)c3ccncc3)c2O[C@H]1CN(C)C(=O)Nc1cccc2ccccc12,0.05,12,9
C[C@H](CO)N1C[C@H](C)[C@H](CN(C)Cc2ccc(C(=O)Nc3ccccc3N)cc2)Oc2ccc(NC(=O)C3CC3)cc2CC1=O,-0.55,32,63*
C[C@H]1CN([C@@H](C)CO)C(=O)c2cccc(NC(=O)CCCCCC(=O)Nc3ccccc3N)c2O[C@@H]1CN(C)Cc1ccc2c(c1)OCO2,0.02,19,72*
C[C@@H]1CCCCO[C@H](CN(C)S(=O)(=O)c2cccs2)[C@@H](C)CN([C@H](C)CO)C(=O)c2cc(NC(=O)Nc3ccc(C(F)(F)F)cc3)ccc2O1,0.093,-15,62*
C[C@H]1CN([C@@H](C)CO)C(=O)Cc2cc(NC(=O)CCC(F)(F)F)ccc2O[C@@H]1CN(C)Cc1ccc(Oc2ccccc2)cc1,-0.2,-11,59*
C[C@H]1CN([C@@H](C)CO)C(=O)Cc2cc(NC(=O)Nc3cccc4ccccc34)ccc2O[C@H]1CN(C)CC1CCCCC1,0.26,-47,62*
C[C@H](CO)N1C[C@H](C)[C@H](CN(C)Cc2ccc(C(F)(F)F)cc2)Oc2ccc(NS(=O)(=O)c3cccs3)cc2C1=O,-0.28,-14,58*
CO[C@H]1C[C@@H]2CC[C@@H](C)[C@@](O)(O2)C(=O)C(=O)N2CCCC[C@H]2C(=O)O[C@H]([C@H](C)C[C@@H]2CC[C@@H](O)[C@H](OC)C2)CC(=O)[C@H](C)/C=C(\C)[C@@H](O)[C@@H](OC)C(=O)[C@H](C)C[C@H](C)/C=C/C=C/C=C\1C,1,·,·
Cc1noc(C)c1S(=O)(=O)Nc1ccc2c(c1)CC(=O)N([C@H](C)CO)C[C@H](C)[C@H](CN(C)Cc1ccc(Cl)c(Cl)c1)O2,-0.011,-10,53
C[C@@H]1CN([C@@H](C)CO)C(=O)c2cccc(NC(=O)c3ccncc3)c2O[C@H]1CN(C)C(=O)NC1CCCCC1,0.26,17,-26
C[C@@H]1CN([C@@H](C)CO)C(=O)c2cccc(NC(=O)Nc3ccc(C(F)(F)F)cc3)c2O[C@H]1CN(C)C(=O)Nc1cccc2ccccc12,0.34,-30,38
C[C@@H]1CN([C@H](C)CO)C(=O)Cc2cc(NC(=O)CCCCCC(=O)Nc3ccccc3N)ccc2O[C@@H]1CN(C)Cc1ccc(Cl)c(Cl)c1,0.25,-2,66*
N#CC1=C(N)Nc2c(c(=O)oc3ccccc23)C1c1ccc(Br)cc1 (stereo not drawn),-0.4,·,·
C[C@H]1CN([C@@H](C)CO)C(=O)c2cc(NS(=O)(=O)c3ccc(F)cc3)ccc2O[C@@H]1CN(C)Cc1ccc(Cl)c(Cl)c1,0.33,-2,70*
C[C@@H]1CN([C@@H](C)CO)C(=O)Cc2cc(NC(=O)Nc3ccccc3)ccc2O[C@@H]1CN(C)Cc1ccc(C(F)(F)F)cc1,0.26,-4,?
Cc1ccc(S(=O)(=O)Nc2ccc3c(c2)C(=O)N([C@H](C)CO)C[C@@H](C)[C@@H](CN(C)Cc2ccc(-c4ccccc4)cc2)O3)cc1,0.0069,-20,30
C[C@@H]1CN([C@@H](C)CO)C(=O)c2cccc(NC(=O)Nc3ccccc3)c2O[C@@H]1CN(C)Cc1ccc(C(=O)Nc2ccccc2N)cc1,-0.048,46,66*
C[C@H](CO)N1C[C@H](C)[C@H](CN(C)C(=O)Nc2ccc(F)cc2)Oc2ncc(-c3cccc(C(F)(F)F)c3)cc2C1=O,0.057,·,51
Cc1ccc(S(=O)(=O)Nc2cccc3c2O[C@@H](CN(C)Cc2ccc(Oc4ccccc4)cc2)[C@H](C)CN([C@@H](C)CO)C3=O)cc1,0.057,1,51
O=C(NO)c1cccc(C(=O)N/N=C/c2ccc(N3CCCC3)cc2)c1,0.71,-4,-12
C[C@H]1CN([C@@H](C)CO)C(=O)Cc2cc(NS(=O)(=O)c3ccccc3)ccc2O[C@H]1CN(C)Cc1ccc(C(F)(F)F)cc1,0.42,-1,48
C[C@H](CO)N1C[C@H](C)[C@H](CN(C)C(=O)Nc2ccc3c(c2)OCO3)Oc2ncc(-c3cccc(F)c3)cc2C1=O,0.28,·,-15
C[C@H](CO)N1C[C@H](C)[C@@H](CN(C)C(=O)Nc2ccc(C(F)(F)F)cc2)Oc2c(NC(=O)Nc3cccc4ccccc34)cccc2C1=O,0.22,-34,52
C[C@H](CO)N1C[C@H](C)[C@H](CN(C)Cc2ccc(C(=O)Nc3ccccc3N)cc2)Oc2c(NC(=O)Nc3ccc(F)cc3)cccc2C1=O,-0.028,-8,51
